Screening data from PubChem BioAssay.
hiPSC survival = enhancers of single-cell hiPSC survival, primary screen, ATPlite luminescence; AID 602274, 2012; 360,000 compounds, 0.044% hits; survival enhancement, % at 20 µM; 100% = ROCK inhibitor wells, 0% = DMSO; in the data active = survival enhancement above about 18%;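 also: cells exposed to compounds for 16 hours before the ATP read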
H9c2 TAG inh = inhibitors of triacylglycerol accumulation, primary screen, cell-based, uHTS, fluorescence, H9c2. 230,000 compounds, 0.66% hits. AID 651582, 2012. H9c2 cells, Nile Red lipid (TAG) fluorescence; cells loaded with 200 µM oleic acid. inhibition, % at 12.5 µM;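 active = pattern-corrected inhibition of lipid staining of at least 50% with the nuclear-stain viability signal not falling by more than 50%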
Lipid droplet = inhibitors of hepatocyte lipid droplet formation, primary screen, imaging, high-throughput imaging, BODIPY stain; AML12 mouse hepatocytes, oleate lipid droplets; inhibition, % at 6.5 µM; 240,000 compounds, 0.4% hits;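 active = lipid droplet intensity inhibited by at least 50%, with more than 500 cells counted; inconclusive = wells with under 300 cells, treated as cytotoxic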
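material = mouse AML12 hepatocyte cell line, fixed after treatment | also added = 100 µM oleic acid challenge | doses = compound at 6.5 µM only | schedule = overnight exposure | technique = Image-based BODIPY and DAPI two-channel analysis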
Jurkat NFkB inh = inhibitors of induced NF-kB luciferase reporter, primary screen, TCR NF-kB activation inhibitor project, cell-based, luminescence, uHTS | Jurkat, PMA/ionomycin-induced NF-kB luciferase reporter | inhibition, % at 4 µM | 330,000 compounds, 0.53% hits | AID 435003, 2010; in the data active = inhibition above about 50%
697 NFkB inh = inhibitors of PMA/ionomycin-induced NF-kB reporter, 697 cells, primary screen, B-cell NF-kB inhibitor project, cell-based, luminescence, uHTS; 330,000 compounds, 0.33% hits; AID 435022, 2010; inhibition, % at 4 µM; 697 B-cell NF-kB luciferase reporter, 16 h; in the data active = inhibition above about 35%
Gli-Sufu block = Gli-Sufu pathway antagonists, primary screen, luciferase luminescence, Sufu-KO-LIGHT cells, uHTS | Sufu-KO-LIGHT fibroblasts, Gli luciferase reporter luminescence | 340,000 compounds, 0.74% hits | inhibition, % at 5 µM;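 active = inhibition above about 55%, limit read from the data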
Jurkat NFkB conf = PMA/ionomycin-induced NF-kB reporter inhibitors, Jurkat retest, confirmation, T-cell NF-kB inhibitor project, cell-based, luminescence, single concentration | shares compounds with Jurkat NFkB inh | Jurkat NF-kB luciferase, 16 h | inhibition, % at 4 µM | 2,700 compounds, 27% hits | AID 435020, 2010;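 active = inhibition reaching about 45% at 4 µM in either replicate, limit read from the data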
697 NFkB conf = PMA/ionomycin-induced NF-kB reporter inhibitors, 697 retest, confirmation, B-cell NF-kB inhibitor project, cell-based, luminescence, single concentration | 697 B-cell NF-kB luciferase, 16 h | shares compounds with 697 NFkB inh | inhibition, % at 4 µM | 2,000 compounds, 35% hits; in the data active = inhibition mostly above about 28%, no sharp cut-off; inactive = mostly below about 22%
Large screens that a line does not name were inactive (follow-up assays come after a bar, where shown). Most compounds without a hit are left out; they make up all but 1.8% or so of the library.

COc1ccc(S(=O)(=O)N2CCC(C(=O)N[C@@H](C)C(=O)NCc3ccccc3OC)CC2)cc1	none (no result: H9c2 TAG inh)
O=C(Nc1nc2cc3c(cc2s1)OCCO3)C1CCCCC1	none (no result: Lipid droplet) | Jurkat NFkB conf inactive | 697 NFkB conf inactive
COc1ccc(CC(=O)N/N=C(\C)CC(=O)Nc2ccc3c(c2)OCCO3)cc1OC	none (no result: H9c2 TAG inh)
O=C(Nc1ccccc1N1CCCC1)c1ccc(Br)o1	none (no result: H9c2 TAG inh)
Cc1ccc(C)c(S(=O)(=O)NCCCc2ccccc2)c1	none (no result: H9c2 TAG inh)
COc1ccccc1NC(=O)c1ccc(-c2ccc(Br)cc2)o1	Jurkat NFkB inh 57 | Jurkat NFkB conf inactive
CCOC(=O)c1c(NC(=O)COC(=O)c2nc(Cl)ccc2Cl)sc2c1CCC2	none (no result: H9c2 TAG inh)
Cc1cc(NC(=O)COC(=O)c2c(Cl)cccc2Cl)no1	none (no result: Lipid droplet) | 697 NFkB conf inactive
Cc1ccc(S(=O)(=O)Cc2ccc(C(=O)N3CCN(c4cccc(C)c4C)CC3)o2)cc1	Jurkat NFkB inh 57.5 | Jurkat NFkB conf 52.2
N#C/C(=C\c1ccc(OCc2ccc(C(=O)O)cc2)cc1)C(=O)N1CCOCC1	Jurkat NFkB inh 66 | Jurkat NFkB conf 60
CCCCCC(=O)N1C[C@H](n2cc(-c3ccc(F)cc3)nn2)[C@@H](O)C[C@@H]1c1ccc(OC)cc1	none (no result: Lipid droplet, Jurkat NFkB inh, 697 NFkB inh, Gli-Sufu block)
COc1ccc(C)cc1S(=O)(=O)N(C)CC(=O)N1CCN(c2ccccc2)CC1	none
Cc1ccc(-c2nc(Nc3ccccc3)n[nH]2)cc1	none | Jurkat NFkB conf inactive | 697 NFkB conf inactive
COc1ccc2cc(C#N)c(SCC(=O)N3CCCC3)nc2c1	none
Nc1c2c(nc3sc4c(c13)CCCC4)-c1ccccc1CC2	none | Jurkat NFkB conf inactive | 697 NFkB conf inactive
CC(C)Nc1ccc(Nc2ccnc3cc4ccccc4cc23)cc1	none
CCc1ccccc1N(C)S(=O)(=O)c1ccc(-c2cc(C)no2)s1	Jurkat NFkB inh 55 (no result: H9c2 TAG inh) | Jurkat NFkB conf inactive
O=S(=O)(NCC(c1ccc2c(c1)OCO2)N1CCN(c2ccccc2)CC1)c1ccccc1 (stereo unspecified)	none (no result: Lipid droplet)
CC1CCCN(C(=O)C2CC(=O)N(c3ccc(Cl)cc3)C2)C1 (stereo unspecified)	none (no result: H9c2 TAG inh)
O=C(O)C1CC=CCC1C(=O)Nc1ccc(S(=O)(=O)N2CCCc3ccccc32)cc1 (stereo unspecified)	none (no result: H9c2 TAG inh) | 697 NFkB conf inactive
Cc1[nH]c2ccccc2c1/C=N/NC(=O)c1cc(-c2ccncc2)nc2ccccc12	Jurkat NFkB inh 56 | Jurkat NFkB conf inactive
CC(Oc1ccc(Br)cc1Cl)C(=O)Nc1ccncc1 (stereo unspecified)	Jurkat NFkB inh 53.3 | Jurkat NFkB conf inactive
CCCCC1=NN2CCS(=O)(=O)N=C2S1	none
O=C(CCCC(=O)c1ccccc1)NCCc1ccccc1	none (no result: H9c2 TAG inh)
Cc1cc(NC2CCCC2)n2nc(C)c(-c3ccccc3)c2n1	none (no result: H9c2 TAG inh)
COc1ccc(N2CCN(c3oc(-c4ccccc4OC)nc3C#N)CC2)cc1	none (no result: H9c2 TAG inh)
O=C(c1nc2ccc(Cl)cn2c1CN1CCC[C@H]1CO)N1CCCCCCC1	none
O=c1[nH]cnc2sc3c(c12)CN(Cc1ccccc1)CC3	none (no result: H9c2 TAG inh)
CCOC(=O)c1[nH]c(C)c(C(=O)c2cc(F)ccc2F)c1C	Jurkat NFkB inh 77 (no result: H9c2 TAG inh) | Jurkat NFkB conf inactive
Cc1ccc(CN2CCN(C(=O)CC(C)C)CC2)cc1	none
Cc1cc(Cl)c(S(=O)(=O)N2CCCCCC2)cc1OCC(=O)NC1CCCCC1	Jurkat NFkB inh 65.4, 697 NFkB inh 75.0 (no result: H9c2 TAG inh) | Jurkat NFkB conf 71.2 | 697 NFkB conf 69.5
